Article PMC7966865 (Molecular Metabolism, 2021)

Legend:
[1] = test system: endogenous FOXO1 target gene expression (G6pc, Pck1, Foxo1 mRNA) in primary hepatocytes; experiment: cAMP/Dex-induced gene expression; format: cell-based; conditions: primary mouse hepatocytes, insulin 100 nM, 6 h; for cAMP/Dex-induced G6pc mRNA expression / cAMP/Dex-induced Pck1 mRNA expression: FOXO1 inhibitors 10 μM; for effect on Foxo1 mRNA levels: cAMP + Dex, compound 10 10 μM
Method in brief: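 Hepatocytes from 8–10-week-old male C57/BL6 mice, plated on collagen at 200,000 cells/well, recovered 4–5 h, then serum-reduced (1% FBS M199, G418) 15–16 h. Stimulation: cAMP 100 μM + dexamethasone 1 μM, with test compound (10 μM, or 10 nM–10 μM). q-RT-PCR normalized to Ppia. For IC50: 0% = unstimulated, 100% = cAMP + Dex; 3–6 wells/concentration; 4 experiments pooled; 4-parameter fit.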

[2] = test system: normal C57 mice / control mice (Foxo1 flox/flox); experiment: Pyruvate tolerance test; format: in vivo, mouse
[3] = test system: liver-specific Foxo1 knockout (LKO) mice; experiment: Pyruvate tolerance test; format: in vivo, mouse; conditions: three doses
Method in brief: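 Liver-specific Foxo1 knockout mice (Albumin-Cre; Foxo1 flox/flox), male and female, were randomized by body weight and fed glucose. They received three oral doses of test compound at 10 ml/kg (8 am, 5 pm, 8 am), at 16 mg/kg in Optiform Select #8 or 30 mg/kg in 5% DMSO/95% PEG-400. After fasting, they were given sodium pyruvate 2 g/kg i.p. in saline. Tail glucose was read at 0–120 min. N = 7–15; tested once.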

pGK-FFluc = experiment: Non-specific activity: constitutive pGK-FFluc reporter in HEK293 cells; format: cell-based; conditions: Homo sapiens, HEK293, read-out: Non-specific activities pGK-FFluc IC50
Method in brief: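 In the wild-type FOXO1 format, HEK293 cells in EMEM with 1% FBS were co-transfected with IRE-NanoLuc, constitutive pGK-firefly luciferase and the FOXO1-WT plasmid. Test compound was dosed right after transfection as a 10-point half-log series in duplicate, at 0.5% final DMSO. After 24 h, lysates were read by Nano-Glo Dual-Luciferase. Relative IC50 came from a four-parameter fit, with at least two experiments.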

pCMV-Rluc = experiment: Non-specific activity: constitutive pCMV-Rluc reporter in HEK293 cells; format: cell-based; conditions: Homo sapiens, HEK293, read-out: Non-specific activities pCMV-Rluc IC50
Method in brief: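 HEK293 cells in EMEM with 1% FBS were co-transfected with IRE-firefly luciferase, constitutive CMV-Renilla luciferase and a forkhead factor or RFP control plasmid. Test compound was added immediately as a 10-point half-log series in duplicate, at 0.5% final DMSO. After 24 h, lysates were read by Dual-Glo luciferase. Relative IC50 came from a four-parameter fit, with at least two independent experiments.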

Cell viability = format: cell-based; conditions: human
Method in brief: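 HEK293 cells were seeded overnight in EMEM with 1% FBS and then transfected for reporter assays. Test compound was added right after transfection as a 10-point half-log dilution in duplicate, at 0.5% final DMSO. After 24 h at 37 °C, medium taken off the cells was assayed for lactate dehydrogenase activity by LDH-Glo luminescence. At least two independent experiments were run.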

Mouse PK = format: in vivo
Method in brief: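 Male ICR mice (N = 3 per route) were dosed with test compound in Solutol HS-15:saline (5:95 v/v), i.v. at 1 mg/kg or p.o. at 10 mg/kg. Blood was sampled at 0.083–24 h (8 time points) and processed to plasma. Plasma levels were measured by LC-MS/MS and used to calculate PK parameters.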

db/db mice = experiment: Chronic study in db/db mice; format: in vivo, mouse; conditions: for ALT / AST: 6-h-fasted plasma; for hepatic histology (H&E): after 10 days of treatment; for glucose levels during ITT: day 9, i.p. insulin 0.75U/kg, all time points; for HOMA-IR index (worsening of insulin resistance over the study) / HOMA-β: calculated from fasting glucose and insulin
Method in brief: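 Male db/db mice (C57BL/6J background), 6–7 weeks old, were acclimated for 2 weeks and randomized by weight and glucose. They received vehicle, test compound or rosiglitazone (10 mg/kg in 0.5% methylcellulose) orally for 10 days. Body weight was recorded each morning before dosing. 6-h-fasted glucose and ELISA insulin on days 0, 5 and 10 gave HOMA-IR and HOMA-β. Fasted plasma ALT/AST were measured colorimetrically. N = 6–8.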

[4] = test system: STZ-induced diabetic mice; experiment: Chronic study in streptozotocin; format: in vivo, mouse
Method in brief: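 Male C57BL/6J mice received STZ 50 mg/kg i.p. in citrate buffer pH 4.5 for 5 days, until glucose reached 300–450 mg/dL, then were randomized. Human recombinant FGF21 was given s.c. at 0.45 mg/kg daily from day 1. Test compound in Solutol HS-15:saline (5:95) was given p.o. at 32 mg/kg/dose twice daily from day 4. Readings: 6-h-fasted plasma TG (colorimetric), body weight change day 10 vs day 0, and day-11 perigonadal fat weight. N = 5–6.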

[5] = male, ICR, mouse, plasma, iv, 1 mg/kg
[6] = male, ICR, mouse, plasma, po, 10 mg/kg

CCn1cc(C(=O)O)c(=O)c2c(N)c(F)c(NC3CCCCC3)cc21 [AS1842856, reference compound]
cAMP/Dex-induced G6pc mRNA expression [1]: significantly suppressed
cAMP/Dex-induced Pck1 mRNA expression [1]: significantly suppressed
glucose excursion during PTT ([2]; 4-h-fasted mice, higher dose level (30 or 100 mg/kg/dose tested) p.o.): significantly lowered glucose excursion
glucose levels during PTT ([2]; overnight-fasted C57 mice and control mice, 30 mg/kg p.o., three doses): able to reduce glucose levels
glucose levels during PTT ([3]; liver Foxo1 knockouts, 30 mg/kg/dose p.o.): reduced glucose levels

CN1CCN(c2ccc(C(=O)Nc3cc(-c4nc5ccccc5[nH]4)n[nH]3)cc2)CC1 [Compound 10, N-[3-(1H-1,3-benzodiazol-2-yl)-1H-pyrazol-5-yl]-4-(4-methylpiperazin-1-yl)benzamide]
IC50 (pGK-FFluc): > 10 µM
IC50 (pCMV-Rluc): > 24 µM
CC50 at 24 h (Cell viability): > 24 µM
effect on Foxo1 mRNA levels [1]: did not affect
cAMP/Dex-induced G6pc mRNA expression [1]: significantly suppressed
cAMP/Dex-induced Pck1 mRNA expression [1]: significantly suppressed
CL (Mouse PK; male ICR mice, IV 1 mg/kg): 22.7 mL/kg∗min
AUCinf (Mouse PK; male ICR mice, IV 1 mg/kg, plasma): 1.86 μM∗h
AUCinf (Mouse PK; male ICR mice, PO 10 mg/kg, plasma): 4.66 μM∗h
Vd (Mouse PK; [5]): 1.71 L/kg
half-life (Mouse PK; [5]): 73.8 min
bioavailability (Mouse PK; male, ICR, mouse, plasma, oral, 10 mg/kg): 25.5%
Cmax (Mouse PK; [6]): 1620 nM
Tmax (Mouse PK; [6]): 40.2 min
glucose lowering during PTT ([2]; normal C57 mice fasted overnight (16 h), 16 mg/kg p.o., three doses): ineffective at lowering glucose
glucose levels during PTT ([3]; LKO mice, 16 mg/kg/dose p.o.): failed to reduce glucose levels
reduced food intake (trend) (db/db mice; db/db mice, follow-up study, vs vehicle): 12%
plasma TG (db/db mice; male db/db mice, 6-h-fasted): no significant effects
plasma total cholesterol (TC) (db/db mice; male db/db mice, 6-h-fasted): no significant effects
ALT (db/db mice; male db/db mice): not affected
AST (db/db mice; male db/db mice): not affected
hepatic histology (H&E) (db/db mice; male db/db mice): no apparent effect
glucose levels during ITT (db/db mice; male db/db mice): significantly reduced glucose levels
blood glucose (db/db mice; male db/db mice, p.o. twice daily, ten days): reduced blood glucose to an extent similar to the PPARγ agonist rosiglitazone
weight loss (trend) (db/db mice; male db/db mice, ten days): 5%
insulin levels (db/db mice; male db/db mice, ten days, 6 h fast): did not significantly affect
HOMA-IR index (worsening of insulin resistance over the study) (db/db mice; male db/db mice, ten days): staunched
HOMA-β (db/db mice; male db/db mice, ten days): tended to be improved
body weight ([4]; day 10 compared to day 0): trend toward reduced body weight
reduction in perigonadal fat pad weight ([4]; end of the study (day 11)): > 50%

CN(CCOc1ccc(CC2SC(=O)NC2=O)cc1)c1ccccn1 (centres unmarked) [rosiglitazone, reference compound]
plasma TG (db/db mice; male db/db mice, 6-h-fasted): reduced plasma TG
ALT (db/db mice; male db/db mice): not affected
AST (db/db mice; male db/db mice): not affected
hepatic histology (H&E) (db/db mice; male db/db mice): exacerbated hepatic steatosis
glucose levels during ITT (db/db mice; male db/db mice): significantly reduced glucose levels
body weight (db/db mice; male db/db mice, rosiglitazone 10 mg/kg, ten days): weight gain
HOMA-IR index (worsening of insulin resistance over the study) (db/db mice; male db/db mice, ten days): staunched
HOMA-β (db/db mice; male db/db mice, ten days): tended to be improved

insulin
effect on Foxo1 mRNA levels [1]: did not affect
cAMP/Dex-induced G6pc mRNA expression [1]: significantly suppressed
cAMP/Dex-induced Pck1 mRNA expression [1]: significantly suppressed

B1: FGF21: Human recombinant FGF21 (Sino Biological), fibroblast growth factor 21 (protein, UniProt Q9NSA1 29-209, looked up)
Fibroblast growth factor 21: HPIPDSSPLLQFGGQVRQRYLYTDDAQQTEAHLEIREDGTVGGAADQSPESLLQLKALKPGVIQILGVKTSRFLCQRPDGALYGSLHFDPEACSFRELLLEDGYNVYQSEAHGLPLHLPGNKSPHRDPAPRGPARFLPLPGLPPALPEPPGILAPQPPDVGSSDPLSMVGPSQGRSPSYAS
plasma TG ([4]; 6-h fast): significantly reduced
